According to the RNAGym collection of RNA variant scans (doi:10.1126/science.aae0568):
Variants at the floor of the assay were thinned out.

B1: tRNA (parent)
chain: GUUCCGUUGGCGUAAUGGUAACGCGUCUCCCUCCUAAGGAGAAGACUGCGGGUUCGAGUCCCGUACGGAACG

Variants of: B1
Assay: yeast fitness relative to wild type (ratio to wild type); higher = fitter; tRNA-Arg(CCU), competitive growth, 37 C, YPD
Procedure, shortened: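 Gene amplicons from the start population and from each of six end populations were read by 100-nucleotide paired-end sequencing. Those end populations came from pooled Saccharomyces cerevisiae strains carrying tRNA-Arg(CCU) gene variants at the native locus, competed in YPD at 37°C for 24 hours. Fitness relative to wild type was worked out from changes in genotype frequencies. Genotypes needed ≥ 100 starting reads, and estimates < 0.5 were set to 0.5.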

Which yeast fitness does the source give for GUUCCGUUGGCGUAAUGGUAACGCGUCUCCCCCCUAAGGUGAAGACUGCGGGUUCGAGUCCCGUACGGAUCG [U32C A40U A70U] here?
The yeast fitness was 0.784.

For GUUCCGUUGGCGCAAUGGUAAGGCGUAUCCCUCCUAAGGAGAAGACUGCGCGUUCGAGUCCCGUACGGAUCG [U13C C22G C27A G51C A70U], which yeast fitness is on record?
Its yeast fitness is ≤ 0.5.

Which yeast fitness does the source give for GUUCCGUUAGCGUAAUGGUAACGCGUCUCCAUCCUAAGGAGAAGACUGCGGGUUCGAGUCCCGUUCGGAACG [G9A C31A A65U] here?
The yeast fitness was ≤ 0.5.

For GUUCCGUUGGAGUACUGGUAACGCGUCUCCCUCCUAAGGAGAAGACUGCGGGUCCGAGUCCCGUAGGGAACG [C11A A15C U54C C66G], which yeast fitness is on record?
The yeast fitness was ≤ 0.5.

Which yeast fitness does the source give for GUUCCGUCGGCGUAAUGGUAAGGCGUCACCCUGCUAAGGAGAAGACUGCGGGUUCGCGUCCCGUACGGAACG [U8C C22G U28A C33G A57C] here?
The yeast fitness was ≤ 0.5.

For GUUCCGUUGGCGUAAUGGUAACGCGUCUCCCUCCUAAGGAGAAGACUGCGGCUUCGAGUCCCAUACGGAACG [G52C G63A], which yeast fitness is on record?
The yeast fitness was 0.642.

For GUUGCGUUGGCGUAAUGGUAUCGCGUCUCCCUCCUAAGGAGAAGACUGCGGGUUCGAGUCCCGUAGGGAACG [C4G A21U C66G], which yeast fitness is on record?
The yeast fitness was ≤ 0.5.

For GAUCCGUUGGCGUAAUGGUAACGCGUCUCCCUCCUAAGGAGAAGACUGCGGGUUCCGGUCCCGUACGUAACG [U2A G56C A57G G68U], which yeast fitness is on record?
The yeast fitness was ≤ 0.5.

For GUUCGGUUGGCGUAAUGGUAACGCGUCUCCCUCCUAAGGAGAAGACUGGGGGUUCGAGUCCCAUACGGAACG [C5G C49G G63A], which yeast fitness is on record?
The yeast fitness was 0.57.

With GUUCCGUUGGCGUAAUGGUAACGCAUCUCCAUCCUAAGGAGAAGCCUGCAGGUUCGAGUCCCGUACGGUACG [G25A C31A A45C G50A A69U] as the variant, how does the yeast fitness read?
Its yeast fitness is ≤ 0.5.

With GUUCCGUUGGCGAAAUGGUAACGCGUUUCCCUCCUAAGGAGAAGACUGCGGGUUCAAGUCCCGUACGGAACG [U13A C27U G56A] as the variant, how does the yeast fitness read?
Its yeast fitness is 0.97.

Which yeast fitness does the source give for GUUCCGUUGGCGUAAUGGUAUCGCGUCUCCCUCCUAAGGAGAAGUCUGCGGGUUCGAGUCCCGUACCGAACG [A21U A45U G67C] here?
Its yeast fitness is 0.598.

With GUCCCGUUGGAGUAAUGGUAACGCGUCUCCAUCCUAAGGAGAAGACUGCGGGUUCGAGUCCCGUACGCAACG [U3C C11A C31A G68C] as the variant, how does the yeast fitness read?
Its yeast fitness is 0.582.

For GUUCCGUUGGCGUAAUGGUAAGGCGUCUCCCUCCUAAGGAGGAGACUGCGGGUUCGAGUCCCGUACGGAACG [C22G A42G], which yeast fitness is on record?
Its yeast fitness is 0.716.

For GUUCCGUUGGUGUAAUGGUAACGCGUCUCCCUCCUAAGGGGAAGACUGCGGGUUCGAGUCCCGUCCGGAACG [C11U A40G A65C], which yeast fitness is on record?
Its yeast fitness is 0.594.

Which yeast fitness does the source give for GUUCCGUUGGAGUAAUGGUUACGCGUCUCCCUCCUAAGGAGAAGACUGCGGGUUCGAGUCCCGUACGGAACG [C11A A20U] here?
The yeast fitness was 0.681.

Which yeast fitness does the source give for GUUCCGUUAGGGUAAUGGUAACGCGUCUCCCUCCUAAGGAGAAGACUGCGGGUUGGAGUCCCGUACGGAACG [G9A C11G C55G] here?
Its yeast fitness is 0.562.

For GUUCCGUGGGCGUAAUGGUAACGCGUCUCCCCGCUAAGGAGAAGACUGCGGGUUCGAGUCACGUAUGGAACG [U8G U32C C33G C61A C66U], which yeast fitness is on record?
The yeast fitness was ≤ 0.5.

Which yeast fitness does the source give for GUUCCGUUGGCGUAAUGGUAACGCGUCUCCCUCCUUAGGAGAAGACUGUGGGUUCGAGUCCCGUACGGAACG [A36U C49U] here?
Its yeast fitness is 0.585.

Which yeast fitness does the source give for GUUCCGUUGGCGUAAUAGUAACGCGUCUCCCUCCUAAGGAGAAGACUGCGGGUUCGACUCCUGUACGGAACG [G17A G58C C62U] here?
The yeast fitness was 0.543.

For GUUCCGUUGGCGUAAUGGUAACGCGUCUCCCUCCUAAGGAGAAGACUGCGGAAUCGAGUCCCGUAUGGAACG [G52A U53A C66U], which yeast fitness is on record?
The yeast fitness was ≤ 0.5.

For GUUCCGUUGGCGUAGUGGUAACGCGUCUCGAUCCUAAGGAGAAGACUGCGGGUUCGAGUCCCGUACGGAACG [A15G C30G C31A], which yeast fitness is on record?
Its yeast fitness is ≤ 0.5.

With GCUCCGUUGGCGUAAUGGUAACGGGUCUCCCUCCUGAGGAGUAGUCUGCGGGUUCGAGUCCCGUACGGAACG [U2C C24G A36G A42U A45U] as the variant, how does the yeast fitness read?
The yeast fitness was ≤ 0.5.

With GUUCCGUUGGCGUAAUGGUAACGCGUCUCCCUCGUAAGGAGAAGACUGCCGGUUCCAGUCCCGUACGGAACG [C34G G50C G56C] as the variant, how does the yeast fitness read?
Its yeast fitness is ≤ 0.5.

For GUUCCGUUGGCGUAAUGGUGACGCGUGUCCCUCCUAAGGAGAAGACUGCGGAUUCGAGUCCCGUACGGAACG [A20G C27G G52A], which yeast fitness is on record?
The yeast fitness was 0.551.

Which yeast fitness does the source give for GUUCCGUUGGCGUAACGGUAACGCGUCUCCCUCGUAAGGAGAAGACUGCGGGUUGGAGUCCCGUACGGAACG [U16C C34G C55G] here?
The yeast fitness was ≤ 0.5.

With GUUUCGUUGGCGUAAUGGUAACGCGCUUCCCUCCUAAGGAGAAGACUGCGGGUUCGAGUCCCGUACGGAACG [C4U U26C C27U] as the variant, how does the yeast fitness read?
The yeast fitness was 0.678.

With GUUGCGUUGGCGUAAUCGUAAGGCGUCUCCCUCCUAAGGAGAAGACUGCGGGUUCGAGUCCCGUACGGAACG [C4G G17C C22G] as the variant, how does the yeast fitness read?
Its yeast fitness is ≤ 0.5.

For GUUCCGUUGGCGUAAUGGUAACGCGUCUCCUUCCUAAGGAGAAGACUGGGGGUUCGAGUCACGUACGGAACG [C31U C49G C61A], which yeast fitness is on record?
The yeast fitness was ≤ 0.5.

With GUACCGUUGGCGUAAUGGUAACGCGUCUCCUUCCUCAGGAGAAGACUGCGGGUUCGAGUCCCGUACGGAACG [U3A C31U A36C] as the variant, how does the yeast fitness read?
The yeast fitness was 0.571.

Which yeast fitness does the source give for GCUCCGUUGGCGUAAUGGUAACGCGUCUCCCUCCUAAGGAGAAGACUGCGGGUUCGAGUCCCCUACGCAACG [U2C G63C G68C] here?
Its yeast fitness is 0.572.

Which yeast fitness does the source give for GUACCGUAGGCGUAAUGGUAACGCCUCUCACUCCUAAGGAGAAGACUGCGGGUCCGAGUCCCGUACGGAACG [U3A U8A G25C C30A U54C] here?
The yeast fitness was ≤ 0.5.

Which yeast fitness does the source give for GUUCCGUUGGCGUGAUGGUAACGCGUCUCCCUCCUCAGGAGAAGACUGCGGGUUCGAGUCCCGUACGGCACG [A14G A36C A69C] here?
Its yeast fitness is ≤ 0.5.

Which yeast fitness does the source give for GUUCCGUUGGCGUAAUGGUAGCGCGUCUCCCUCCUAAGGAGAAGACUGCGGGUUCGGGUCCCGUACGGAACG [A21G A57G] here?
Its yeast fitness is 0.875.

With GCUCCGUUGGCGCAAUGGUAAGGCGACUCCUUCCUAAGGAGCAGACUGCCGGUUCGAGUCCCGUACGGAACG [U2C U13C C22G U26A C31U A42C G50C] as the variant, how does the yeast fitness read?
Its yeast fitness is ≤ 0.5.

Which yeast fitness does the source give for GUUCCGUUGGCGUAAUGGUAACGCGUCUCCCUCCUAAGGAAAAGACUGAGGGUUCGAGUCCCGUACGGAACG [G41A C49A] here?
Its yeast fitness is 0.663.

For GUUCCGUUGGCGUAAUGGUAACGCGCCUCCCUCCUAAGGAGAAGACUGCGGGUUCGAGUCCCCUACGGAACG [U26C G63C], which yeast fitness is on record?
Its yeast fitness is 0.76.

Which yeast fitness does the source give for GUUCCGUUGGCGUACUGGUAACGCGUCUCCCUCCUAAGAAGAAGACUGCGGGUUCGAGUGCCGUACGGAGCG [A15C G39A C60G A70G] here?
The yeast fitness was ≤ 0.5.
